# “Also recorded” adds a separate entry of the source.
# Key:
# [1] = test system: CDK4; settings: cited from earlier work; for IC50: read-out: IC50 for CDK4 inhibition
# [2] = test system: LUSQ cell lines (H157, H2170, H520, H596); test: cell viability; type: cell-based; settings: for sensitivity regarding viability: H157 and H520 cells, Fig. S4
# Summary of the method: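 Four LUSQ lines (H157, H2170, H520, H596) were exposed to the test compound for 72 hours and cell viability was measured. IC50 values for inhibition of viability were derived per line.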
# [3] = test system: CDK4/cyclin D1; test: in vitro kinase assays for CDK4/cyclin D1 activity; type: biochemical; settings: in vitro kinase assay CDK4/cyclin D1
# [4] = test system: PIK3CD; test: in vitro kinase assay; type: biochemical; settings: in vitro kinase assays
# [5] = test system: H157 and H520 cells; test: LC3 Western blots; type: cell-based; settings: 48 hours
# [6] = test system: CDK9; test: in vitro kinase assay; type: biochemical; settings: in vitro kinase assays
# [7] = test system: CSNK2α2; test: in vitro kinase assay; type: biochemical; settings: in vitro kinase assays
# [8] = target: PIK3C3 (Homo sapiens, UniProt Q8NEB9); test: in vitro kinase assay; type: biochemical
# [9] = test system: autophagic vesicles; test: quantitative analysis of autophagic vesicles by Cyto-ID; type: cell-based; settings: 3 hour treatment
# [10] = test system: H157 cells; test: Rb Ser780 phosphorylation immunoblot; type: cell-based; settings: 1 µM and 5 µM, 4 and 24 hours
# [11] = test system: PIK3R4; test: dose-dependent binding competition with soluble drug; settings: Fig. S3C
# [12] = test system: H157 and H520 cells; test: pSer473 AKT and pGSK3 Western blots; type: cell-based; settings: 4 hours
# [13] = test system: AURKA; test: in vitro kinase assay; type: biochemical; settings: in vitro kinase assays
# [14] = test system: GAK; test: dose-dependent binding competition with soluble drug; settings: Fig. S3C
# [15] = test system: TNK1; test: in vitro kinase assay; type: biochemical; settings: in vitro kinase assays
# Chain of PIK3C3 (Q8NEB9 whole entry): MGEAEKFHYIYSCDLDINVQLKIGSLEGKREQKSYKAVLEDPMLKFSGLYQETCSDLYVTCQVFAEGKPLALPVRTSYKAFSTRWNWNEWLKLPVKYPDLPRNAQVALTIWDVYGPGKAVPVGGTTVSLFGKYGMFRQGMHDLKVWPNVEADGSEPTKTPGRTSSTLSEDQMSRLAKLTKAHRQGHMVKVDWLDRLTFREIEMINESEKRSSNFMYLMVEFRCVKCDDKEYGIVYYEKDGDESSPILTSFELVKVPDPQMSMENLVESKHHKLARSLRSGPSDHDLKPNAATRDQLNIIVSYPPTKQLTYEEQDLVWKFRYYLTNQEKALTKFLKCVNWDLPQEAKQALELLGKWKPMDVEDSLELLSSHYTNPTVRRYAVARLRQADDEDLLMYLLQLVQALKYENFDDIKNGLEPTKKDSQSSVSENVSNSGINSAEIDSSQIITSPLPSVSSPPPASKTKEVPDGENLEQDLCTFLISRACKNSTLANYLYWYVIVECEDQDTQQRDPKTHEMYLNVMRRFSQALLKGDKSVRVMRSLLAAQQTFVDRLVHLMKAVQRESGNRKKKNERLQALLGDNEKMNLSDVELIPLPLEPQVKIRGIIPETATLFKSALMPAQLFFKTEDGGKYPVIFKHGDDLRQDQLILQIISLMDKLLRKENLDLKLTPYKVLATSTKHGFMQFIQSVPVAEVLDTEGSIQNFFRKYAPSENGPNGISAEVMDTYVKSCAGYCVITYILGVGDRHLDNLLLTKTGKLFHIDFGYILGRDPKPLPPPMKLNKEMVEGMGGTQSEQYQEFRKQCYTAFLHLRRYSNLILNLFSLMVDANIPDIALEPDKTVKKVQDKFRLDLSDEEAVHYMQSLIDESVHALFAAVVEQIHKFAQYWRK
smiles,measurement,setting,value
"CCN1CCN(Cc2ccc(Nc3ncc(F)c(-c4cc(F)c5nc(C)n(C(C)C)c5c4)n3)nc2)CC1 [Abemaciclib, abemaciclib]",fold more potent for CDK4 than palbociclib and ribociclib,[1],about 5 fold
same,effects on viability compared with palbociclib and ribociclib,"[2]; LUSQ cell lines, Fig. S1",stronger effects
Nc1cc(C(F)(F)F)c(-c2cc(N3CCOCC3)nc(N3CCOCC3)n2)cn1 [BKM120],sensitivity regarding viability,[2],relative insensitivity
CC[C@H](Nc1ncnc2[nH]cnc12)c1nc2cccc(F)c2c(=O)n1-c1ccccc1 [CAL-101],sensitivity regarding viability,[2],relative insensitivity
CN(C)C(=O)c1cc2cnc(Nc3ccc(N4CCN(CCCN)CC4)cn3)nc2n1C1CCCC1 [c-ribociclib],CDK4 activity of coupleable analogues,[3],conservation of their CDK4 activity
CC(=O)c1c(C)c2cnc(Nc3ccc(N4CCNCC4)cn3)nc2n(C2CCCC2)c1=O [palbociclib],"validation as target, PIK3CD",[4],relatively weak; also recorded: new palbociclib targets
same,lipidation of LC3 (LC3-II),[5],increased
same,"validation as target, CDK9",[6],new palbociclib targets
same,"validation as target, CSNK2α2",[7],new palbociclib targets
same,IC50,[8],14800 nM
same,cellular activity compared with ribociclib,"[2]; LUSQ cell lines, 72 hours",somewhat more active
same,number of autophagic vesicles,[9],increased
same,inhibition of Rb phosphorylation at S780,[10],effectively inhibited
same,interaction with PIK3R4,[11],potent interactions
same,inhibition of phosphorylation of AKT S473 and its downstream target GSK3β,[12],dose-dependently inhibits
CN(C)C(=O)c1cc2cnc(Nc3ccc(N4CCNCC4)cn3)nc2n1C1CCCC1 [ribociclib],inhibition of AURKA,[13],weakly inhibited
same,"validation as target, CDK9",[6],potent
same,interaction with GAK,[14],potent interactions
same,"validation as target, TNK1",[15],potent
same,inhibition of Rb phosphorylation at S780,[10],effectively inhibited
